# Shown are actives, neighbours in structure and some others; about 3.7% of the full set was active somewhere.
# Kir21 inh: blocks the mouse Kir2.1 inward-rectifier potassium channel; hit rate 0.85% among 310,000; B-score at 10 µM; HEK293-Kir2.1, FluxOR thallium flux fluorescence; hits give low values; P35561;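 active = fluorescence ratio B-score at or below minus 3 SD of library scores, with starting-brightness B-score within 2 SD, cut at about -4.2 in these data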;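 also: channel flux triggered by added potassium and thallium sulfate stimulus; B-score of peak minus minimum fluorescence over baseline after thallium stimulus; more negative B-score means stronger Kir2.1 block with less thallium influx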
# Target sequence (P35561 whole entry, looked up): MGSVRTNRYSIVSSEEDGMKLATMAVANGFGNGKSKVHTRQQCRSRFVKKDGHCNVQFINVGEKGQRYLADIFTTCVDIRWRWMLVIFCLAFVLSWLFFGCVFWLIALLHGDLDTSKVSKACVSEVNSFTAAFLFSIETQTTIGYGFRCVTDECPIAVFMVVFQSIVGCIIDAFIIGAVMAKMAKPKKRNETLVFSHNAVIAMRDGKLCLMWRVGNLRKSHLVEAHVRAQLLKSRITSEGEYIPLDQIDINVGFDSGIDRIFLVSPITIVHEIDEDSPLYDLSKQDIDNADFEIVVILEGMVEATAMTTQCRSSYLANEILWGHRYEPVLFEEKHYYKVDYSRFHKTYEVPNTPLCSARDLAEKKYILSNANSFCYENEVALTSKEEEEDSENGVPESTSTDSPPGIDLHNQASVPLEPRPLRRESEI
# KCNQ1 inh: human KCNQ1 channel inhibition. P51787. CHO-K1 KCNQ1, FluxOR thallium flux fluorescence; hits give high values. B-score at 10 µM. hit rate 1.3% among 310,000. AID 2642;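 active = compounds whose thallium flux B-score, printed positive for inhibition, exceeds three library SD while starting fluorescence stays within three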;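 also: channel opened by potassium depolarization with thallium stimulus after 20 min compound exposure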
# KCNK9 inh-1: human KCNK9 channel inhibition. Q9NPC2. hit rate 1.2% among 310,000. B-score at 10 µM. HEK293 KCNK9, FluxOR thallium flux fluorescence; hits give low values;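 active = ratio B-score over 3 SD below the library mean, with starting fluorescence within 5 SD of its mean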;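 also: negative B-score means less thallium flux so channel inhibition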
# KCNK3 inh: human KCNK3 channel inhibition, primary screen | O14649 | CHO-KCNK3 thallium flux, FluxOR fluorescence; hits give low values | B-score at 10 µM | hit rate 0.84% among 340,000 | AID 602410;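 active = B-score under library mean minus 4 SD, starting fluorescence ratio at most library mean plus 5 SD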;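 also: more negative B-score means stronger inhibition of thallium flux through KCNK3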
# hERG rescue: compounds protecting human hERG from proarrhythmic drug block. activation (rescue from dofetilide block), less the hit threshold, % at 10 µM. AID 1511. CHO-hERG, FluxOR thallium flux, dofetilide IC70 present. Q12809. hit rate 0.51% among 310,000;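 active = activation above the mean of controls blocked by dofetilide plus 5 SD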;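 also: thallium influx through hERG after potassium depolarization seen as dye fluorescence rise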
# KCNQ1 pot: potentiators or activators of human KCNQ1 potassium channel; hit rate 0.35% among 310,000; AID 2648; B-score at 10 µM; CHO-K1 KCNQ1, thallium flux FluxOR fluorescence; hits give high values;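 active = fluorescence ratio B-score, a plate-corrected score, at least three library SD, with initial intensity B-score within 5 SD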
#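 System: Stable KCNQ1 CHO-K1 line | Incubation: 90 min dye loading and 20 min compound exposure, both at room temperature | Measure: Ratio B score | Medium: Assay buffer for compound exposure, DMSO matched across wells | Compound dosing: Single-concentration screen | Probe or stimulus: K+/Tl+ depolarizing stimulus | Measured by: Kinetic FluxOR fluorescence, 10 s baseline plus 110 s post-stimulus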
# hERG ctr: hERG (human) inhibition as Kir2.1 counter-screen | shares compounds with Kir21 inh | hERG-expressing cells, thallium flux | inhibition, % at 10 µM | hit rate 20% among 320 | AID 2236;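 also: host cells are CHO cells stably expressing hERG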
# KCNK9 inh-2: selectivity of Kir2.1 inhibitors: effect on human KCNK9; KCNK9-expressing cells, ion flux inhibition; hit rate 5% among 320; shares compounds with Kir21 inh; AID 2329; inhibition, % at 10 µM
# Kir2-1 patch inh: blocks mouse Kir2.1 current in automated electrophysiology; Kir2.1 cells, automated patch-clamp current inhibition; shares compounds with Kir21 inh; inhibition, % at 25 µM; hit rate 71% among 320
# Numbers without * were called inactive; i = inactive; · = no result shown. Unless noted, no rule for the calls is given here.
SMILES,Kir21 inh,KCNQ1 inh,KCNK9 inh-1,KCNK3 inh,hERG rescue,KCNQ1 pot,hERG ctr,KCNK9 inh-2,Kir2-1 patch inh
O=C(COc1cccc(F)c1)NNC(=O)Cc1ccc(Br)cc1,·,·,·,i,·,·,·,·,·
Cc1cc(NC(=O)CN(C)CCOc2ccccc2)ccc1Br,-0.07,i,i,i,-18.6,i,·,·,·
COc1ccccc1CNCc1ccc(OC)c2ccccc12,-8.14*,i,i,i,-6.4,i,i,i,42.3%*
Cc1ccc(Oc2ccc(OCC(=O)NC3CCS(=O)(=O)C3)cc2)cc1 (centres undefined),1.96,i,i,i,-5.1,i,·,·,·
CC1=NN(C(N)=S)C(=O)C1N=Nc1c(C)n(C)n(-c2ccccc2)c1=O (centres undefined),-0.84,i,i,i,-1.3,i,·,·,·
CCOn1c(=O)c(-c2cccs2)[n+]([O-])c2ccccc21,-1.85,i,i,i,-3.9,i,·,·,·
O=C(N/N=C/c1ccccn1)c1cc(-c2ccc(Cl)cc2)nc2ccccc12,-0.24,i,i,i,-10.6,i,·,·,·
CC(=O)N1CCN(C(=O)c2ccc(S(=O)(=O)Nc3cccc(C(F)(F)F)c3)cc2)CC1,3.97,i,i,i,-14.7,i,i,i,i
CC(C)CCC(CCNCc1ccccn1)c1ccc(Cl)cc1 (centres undefined),-6.7*,i,i,i,-14.0,i,70.0%*,i,i
Nc1ccc(N=Nc2ccccc2O)c(N)c1,-0.04,i,i,i,-10.2,i,·,·,·
Cc1ccc2nc(NCc3ccccc3)[nH]c2c1,-10.1*,i,i,i,-20.5,i,i,31.0%*,72.1%*
CC(C)CCn1c2ccccc2c2cc(CC(N)=O)ccc21,4.01,i,i,i,-5.7,i,i,i,i
Cc1ccc(/C(N)=N/OC(=O)C(C)c2ccc([N+](=O)[O-])cc2)cc1 (centres undefined),1.2,i,i,i,-11.0,i,·,·,·
COc1ccc(CCN2CCCC(CN(C)Cc3cccc(OC)c3)C2)cc1 (centres undefined),-9.49*,i,i,i,-11.7,i,i,i,37.1%*
Cc1ccc(S(=O)(=O)N2CCN(c3ncnc4scc(-c5ccccc5)c34)CC2)cc1,·,·,·,i,·,·,·,·,·
Cc1cc(C)c(C)c(S(=O)(=O)NCC(=O)Nc2ccccc2F)c1C,-6.93*,i,i,i,-6.5,i,i,i,i
COc1ccc(Cl)c(N2CCN(CCCNC(=O)Nc3ccc(C)cc3)CC2)c1,-6.35*,i,i,i,-19.2,i,70.0%*,i,4.8%*
CCOc1ccc(Nc2nc(N)c3ccccc3n2)cc1,-9.87*,i,i,i,-9.5,i,i,i,69.7%*
COc1cc(N2CCCC2)c(OC)cc1/C=C(/C#N)c1ccc(Br)cc1,-1.53,i,i,i,-10.5,i,·,·,·
CCC(OCC(O)CN1CCCCC1)c1ccccc1 (centres undefined),0.15,i,i,i,-3.9,i,·,·,·
COCCNC(=O)c1cc2cc3ccc(OC)cc3nc2o1,0.78,i,i,i,-4.1,i,·,·,·
O=C(CN1C(=O)NC(Cc2c[nH]c3ccccc23)C1=O)Nc1ccc(Br)cc1F (centres undefined),·,·,·,i,·,·,·,·,·
Cc1cn(C2CCCCC2)c(=O)n(-c2ccccc2)c1=O,·,·,·,i,·,·,·,·,·
CC(Oc1cc2oc(=O)c3c(c2cc1Cl)CCC3)C(=O)NCCCN1CCCC1=O (centres undefined),-2.25,i,i,i,-5.5,i,·,·,·
NNC(=O)c1ccc(Cn2cc(Cl)cn2)cc1,0.37,i,i,i,-3.1,i,·,·,·
SMILES,Kir21 inh,KCNQ1 inh,KCNK9 inh-1,KCNK3 inh,hERG rescue,KCNQ1 pot,hERG ctr,KCNK9 inh-2,Kir2-1 patch inh
COCCN(C(=O)COC(=O)C1(C)CC1(Cl)Cl)c1c(N)n(Cc2ccccc2)c(=O)[nH]c1=O (centres undefined),-0.01,i,i,i,-11.0,i,·,·,·
COc1ccc2cc(C(C)=O)c(=O)oc2c1,0.65,i,i,i,-3.1,i,·,·,·
COc1ccc(C2c3ccsc3CCN2C(C)=O)cc1 (centres undefined),-0.89,i,i,i,-13.3,i,·,·,·
Cc1cc(OCCOCCNCc2ccccc2)ccc1C(C)C,-7.84*,i,i,i,-17.1,i,49.0%*,i,52.3%*
CCc1ccc(S(=O)(=O)NCCOc2cccc3cccnc23)cc1,-6.97*,i,i,i,-5.8,i,i,i,i
CCN(CC)CCCN(C(=O)c1ccc(OC)cc1)c1nc(-c2ccc(OC)cc2)cs1,-6.07*,i,i,i,-13.8,i,i,i,i
CCOC(=O)C(NS(=O)(=O)c1ccc(Br)cc1)C(C)C (centres undefined),-8.5*,i,i,i,-10.0,i,i,i,49.2%*
CC(C)O/C(=N\S(=O)(=O)c1ccc(Cl)cc1)c1ccccc1,-8.32*,i,i,i,-14.8,i,i,i,17.2%*
NC(=O)C1=C[C@H](c2ccc(Br)cc2)C[C@H](OCc2ccc(CO)cc2)O1,-7.06*,i,i,i,-5.4,i,i,i,22.7%*
CCS(=O)(=O)N1CCC(NC(=O)C(Cc2cc(OC)ccc2OC)NC(C)=O)CC1 (centres undefined),1.87,i,i,i,-15.5,i,i,i,i
CNCCC1Sc2ccccc2Oc2ccccc21 (centres undefined),-5.94*,i,i,i,-5.5,i,i,i,1.9%*
CN(C)c1ccc(Nc2nc(N)c3ccccc3n2)cc1,-7.52*,i,i,i,-8.0,i,i,i,64.9%*

# From PubChem BioAssay
